Test results taken from ChEMBL document CHEMBL3108700, “Designing anti-inflammatory drugs from parasitic worms: a synthetic small molecule analogue of the Acanthocheilonema viteae product ES-62 prevents development of collagen-induced arthritis” (J Med Chem, 2013).
The source made the active and inactive calls. How the calls were made is not given here.

Key:
[1] = biological target: T1, Toll-like receptor 9 (Mus musculus) (UniProt Q9EQU3); assay: Inhibition of TLR9 in BALB/c mouse BMDM assessed as downregulation of CpG-stimulated IL-6 level at 5 ug/ml preincubated for 18 hrs followed by CpG challenge measured after 24 hrs by ELISA relative to control
T1 sequence (whole entry): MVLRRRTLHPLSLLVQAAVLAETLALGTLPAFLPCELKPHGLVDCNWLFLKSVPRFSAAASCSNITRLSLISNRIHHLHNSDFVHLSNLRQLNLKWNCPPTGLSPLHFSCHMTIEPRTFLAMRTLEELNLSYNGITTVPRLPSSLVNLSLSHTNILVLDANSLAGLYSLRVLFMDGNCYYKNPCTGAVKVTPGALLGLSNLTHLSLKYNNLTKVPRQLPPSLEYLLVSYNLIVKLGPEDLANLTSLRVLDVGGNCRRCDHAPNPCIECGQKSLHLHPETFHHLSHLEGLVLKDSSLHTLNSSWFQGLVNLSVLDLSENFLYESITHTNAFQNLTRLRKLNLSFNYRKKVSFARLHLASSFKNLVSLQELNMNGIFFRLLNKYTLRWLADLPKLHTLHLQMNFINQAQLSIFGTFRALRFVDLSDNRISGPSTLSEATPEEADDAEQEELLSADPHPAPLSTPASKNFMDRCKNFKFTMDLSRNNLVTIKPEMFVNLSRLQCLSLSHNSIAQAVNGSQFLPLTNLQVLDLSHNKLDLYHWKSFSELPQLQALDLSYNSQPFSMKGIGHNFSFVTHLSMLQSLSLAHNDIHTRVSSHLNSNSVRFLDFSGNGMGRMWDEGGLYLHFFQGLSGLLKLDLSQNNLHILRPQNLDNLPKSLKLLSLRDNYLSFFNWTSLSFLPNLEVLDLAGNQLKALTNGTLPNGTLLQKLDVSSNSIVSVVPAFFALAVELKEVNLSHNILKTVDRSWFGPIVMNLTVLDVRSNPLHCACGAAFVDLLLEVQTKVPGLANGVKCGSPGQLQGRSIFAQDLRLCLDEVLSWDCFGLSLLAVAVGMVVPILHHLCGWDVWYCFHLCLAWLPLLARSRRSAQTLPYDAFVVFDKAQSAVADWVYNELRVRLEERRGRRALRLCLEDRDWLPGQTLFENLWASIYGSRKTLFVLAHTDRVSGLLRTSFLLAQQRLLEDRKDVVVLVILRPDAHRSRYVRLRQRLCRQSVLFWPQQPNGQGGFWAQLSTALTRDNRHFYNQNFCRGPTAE
Procedure, shortened: (§1)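 BALB/c male bone marrow macrophages were differentiated 7 days with L929 supernatant (≥99% CD11b+/F4/80+). Cells were plated at 2 × 10^5/well in triplicate, rested overnight, and given compounds at 5 μg/mL for 18 h. They were then stimulated with 100 ng/mL S. minnesota LPS, 10 ng/mL Pam3CSK4 (BLP) or 0.01 μM CpG for 24 h. Supernatant IL-12p40 and IL-6 were measured by ELISA (sensitivity 16 pg/mL).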

[2] = biological target: T1, Toll-like receptor 9 (Mus musculus); assay: Inhibition of TLR9 in BALB/c mouse BMDM assessed as downregulation of CpG-stimulated IL-12p40 level at 5 ug/ml preincubated for 18 hrs followed by CpG challenge measured after 24 hrs by ELISA relative to control; procedure, shortened: as §1
TLR2/TLR6 (Mus musculus) [3] = biological target: T2, TLR2/TLR6 (Mus musculus) (UniProt Q9QUN7+Q9EPW9); assay: Inhibition of TLR2/6 in BALB/c mouse BMDM assessed as downregulation of BLP-stimulated IL-6 level at 5 ug/ml preincubated for 18 hrs followed by BLP challenge measured after 24 hrs by ELISA relative to control; format: protein-complex assay; procedure, shortened: as §1
TLR2/TLR6 (Mus musculus) [4] = biological target: T2, TLR2/TLR6 (Mus musculus); assay: Inhibition of TLR2/6 in BALB/c mouse BMDM assessed as downregulation of BLP-stimulated IL-12p40 level at 5 ug/ml preincubated for 18 hrs followed by BLP challenge measured after 24 hrs by ELISA relative to control; format: protein-complex assay; procedure, shortened: as §1
[5] = biological target: T3, Toll-like receptor 4 (Mus musculus) (UniProt Q9QUK6); assay: Inhibition of TLR4 in BALB/c mouse BMDM assessed as downregulation of LPS-stimulated IL-6 level at 5 ug/ml preincubated for 18 hrs followed by LPS challenge measured after 24 hrs by ELISA relative to control; procedure, shortened: as §1
T3 sequence (whole entry): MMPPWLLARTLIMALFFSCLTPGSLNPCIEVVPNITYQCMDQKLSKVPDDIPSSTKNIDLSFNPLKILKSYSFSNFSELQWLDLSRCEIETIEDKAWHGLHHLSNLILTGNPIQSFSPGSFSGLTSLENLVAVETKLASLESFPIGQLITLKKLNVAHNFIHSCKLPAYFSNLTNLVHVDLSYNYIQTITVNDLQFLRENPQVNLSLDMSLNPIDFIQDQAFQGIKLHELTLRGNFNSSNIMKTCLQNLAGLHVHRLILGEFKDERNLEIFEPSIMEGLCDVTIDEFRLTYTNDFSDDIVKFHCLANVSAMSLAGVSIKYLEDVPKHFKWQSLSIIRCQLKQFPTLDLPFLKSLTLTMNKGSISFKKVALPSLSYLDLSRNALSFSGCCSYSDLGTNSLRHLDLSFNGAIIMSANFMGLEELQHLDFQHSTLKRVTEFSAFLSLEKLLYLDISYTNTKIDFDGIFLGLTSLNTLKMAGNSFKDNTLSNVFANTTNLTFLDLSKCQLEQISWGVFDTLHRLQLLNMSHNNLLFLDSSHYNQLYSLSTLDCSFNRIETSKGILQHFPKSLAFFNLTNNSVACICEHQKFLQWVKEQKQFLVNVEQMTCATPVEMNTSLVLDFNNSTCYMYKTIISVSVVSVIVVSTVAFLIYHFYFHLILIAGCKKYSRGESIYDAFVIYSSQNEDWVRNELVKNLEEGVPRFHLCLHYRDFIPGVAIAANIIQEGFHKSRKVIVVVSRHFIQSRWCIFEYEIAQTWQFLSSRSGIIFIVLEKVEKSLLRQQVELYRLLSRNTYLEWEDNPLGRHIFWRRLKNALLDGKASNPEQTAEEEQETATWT

[6] = biological target: T3, Toll-like receptor 4 (Mus musculus); assay: Inhibition of TLR4 in BALB/c mouse BMDM assessed as downregulation of LPS-stimulated IL-12p40 level at 5 ug/ml preincubated for 18 hrs followed by LPS challenge measured after 24 hrs by ELISA relative to control; procedure, shortened: as §1

inhibition [1] | inhibition [2] | inhibition (TLR2/TLR6 (Mus musculus) [3]) | inhibition (TLR2/TLR6 (Mus musculus) [4]) | inhibition [5] | inhibition [6] | Structure (SMILES)
inactive | inactive | inactive | Active | inactive | inactive | CC[C@H](C)NCCS(=O)(=O)Cc1ccc(Br)cc1
inactive | inactive | inactive | inactive | inactive | inactive | Cc1ccc(CP(=O)(O)OCCCN(C)C)cc1
inactive | inactive | inactive | inactive | inactive | inactive | CC[C@H](C)NCCS(=O)(=O)Cc1cccc(F)c1
inactive | inactive | Active | inactive | inactive | inactive | CN(C)CCNS(=O)(=O)Cc1ccc([N+](=O)[O-])cc1
inactive | inactive | inactive | inactive | inactive | inactive | O=[N+]([O-])c1ccc(CS(=O)(=O)NCCN2CCOCC2)cc1
inactive | inactive | inactive | inactive | inactive | inactive | Cc1ccc(CS(=O)(=O)NCCN(C)C)cc1
inactive | inactive | inactive | inactive | inactive | inactive | C[N+]1(CCCS(=O)(=O)Cc2ccc(Br)cc2)CCCC1
inactive | inactive | inactive | Active | inactive | inactive | O=S(=O)(CCN1CCCC1)Cc1cccc(F)c1
inactive | inactive | inactive | inactive | inactive | inactive | CN(C)CCN(C)CCS(=O)(=O)c1ccccc1
inactive | inactive | inactive | Active | Active | Active | C[N+]1(CCS(=O)(=O)Cc2ccc(Br)cc2)CCCC1
inactive | inactive | inactive | inactive | inactive | inactive | CN(C)CCCNS(=O)(=O)Cc1ccc(F)cc1
inactive | inactive | inactive | inactive | inactive | inactive | O=[N+]([O-])c1ccc(CNS(=O)(=O)CCN2CCOCC2)cc1
inactive | inactive | inactive | inactive | inactive | inactive | O=[N+]([O-])c1ccc(CNS(=O)(=O)CCN2CCCC2)cc1
inactive | inactive | inactive | Active | inactive | Active | Cc1ccc(CS(=O)(=O)CC[N+]2(C)CCCC2)cc1
inactive | inactive | inactive | Active | inactive | Active | COc1ccc2c(CS(=O)(=O)NCCN3CCCC3)cc(=O)oc2c1
inactive | inactive | inactive | inactive | inactive | inactive | CC[C@@H](C)NCCS(=O)(=O)c1ccccc1
inactive | inactive | inactive | inactive | inactive | inactive | CN(C)CCS(=O)(=O)Cc1cccc(F)c1
inactive | inactive | inactive | Active | inactive | inactive | O=C(CCN1CCOCC1)NCc1cccc2cnccc12
inactive | inactive | inactive | inactive | inactive | inactive | CC[C@@H](C)NCCS(=O)(=O)Cc1ccc(Br)cc1
inactive | inactive | inactive | inactive | Active | Active | O=S(=O)(CCN1CCSCC1)c1ccccc1
inactive | inactive | inactive | inactive | inactive | inactive | CN(C)CCNS(=O)(=O)Cc1ccc(F)cc1
inactive | inactive | inactive | Active | inactive | inactive | CC(C)NCCS(=O)(=O)c1ccccc1
inactive | inactive | inactive | Active | inactive | inactive | CN(C)CCNS(=O)(=O)Cc1ccc(/C=C/c2ccccc2)cc1
inactive | inactive | inactive | inactive | inactive | inactive | CN(C)CCCNS(=O)(=O)Cc1ccccc1
